From ChEMBL document CHEMBL1123581, “Differential blockade of muscarinic receptor subtypes by polymethylene tetraamines. Novel class of selective antagonists of cardiac M-2 muscarinic receptors” (J Med Chem, 1987) come the findings set out here.

For test [1], the target named is Muscarinic acetylcholine receptor. Kind of test: Compound was evaluated for blocking activity on Muscarinic acetylcholine receptor in guinea pig atria. In kind it is protein assay, Cavia porcellus.
Test [2] shares this target. Kind of test: Compound was evaluated for blocking activity on Muscarinic acetylcholine receptor in rat ileum. The class given is tissue-based. The essentials:
(§1)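 Male rat terminal ileum segment (20 mm, ~5 cm from ileocecal junction) or 2-mm longitudinal bladder strip, in Krebs-type solution. After 30 min equilibration, cumulative furtrethonium iodide curves (~3-fold steps) at 30-min intervals; antagonist incubated 30 min. Isometric contraction recorded.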

Test [3] is described as follows: Selectivity ratio of pA2 of guinea pig atria to pA2 of rat bladder. The essentials:
(§2)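 Computed as the antilog of the difference between pA2 values for the two tissues (atria/ileum, atria/bladder, ileum/bladder). Each pA2 is a Schild value from muscarinic agonist dose ratios at three antagonist concentrations, each n≥5.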

A short description of test [4]: Selectivity ratio of pA2 of guinea pig atria to pA2 of rat ileum. In kind it is tissue-based. The essentials: as §2
The nature of test [5]: Selectivity ratio of pA2 of rat ileum to pA2 of rat bladder. The class given is tissue-based. The method in brief: as §2
Test [6] addresses Muscarinic acetylcholine receptor. The experiment in a line: Compound was evaluated for blocking activity on Muscarinic acetylcholine receptor in rat bladder. The method in brief:
as §1

For orientation: pA2 means the negative logarithm of the molar antagonist concentration that doubles the agonist concentration needed for the same response. Higher therefore signals higher antagonist potency. Turning to `COc1ccccc1CNCCCCCCNCCCCCCCCCCCCNCCCCCCNCc1ccccc1OC.Cl`, the pA2 is 7.35 in test [1], 7.62 in test [2] and 7.13 in test [6]. Also, the Ratio in test [3] was found to be 1.66; in test [4], 0.54; in test [5], 3.09.
As to `COc1ccccc1CNCCCCCCNCCCCCCNCCCCCCNCc1ccccc1OC.Cl.Cl.Cl.Cl`, the pA2 was determined as 6.87 in test [1], 5.29 in test [2] and 5.57 in test [6]. For the same molecule, the Ratio in test [3] came out at 20; in test [4], 38; in test [5], 0.52.
As to `COc1ccccc1CNCCCCCCNCCCCCCCCCCNCCCCCCNCc1ccccc1OC.Cl.Cl.Cl.Cl`, the pA2 in test [1] is on record as 7.71; in test [2] it was 5.73; in test [6], 5.49. The Ratio in test [3] was determined as 166; in test [4], 95; in test [5], 1.74.
Take `COc1ccccc1CNCCCCCCNCCCCCCCCCNCCCCCCNCc1ccccc1OC.Cl.Cl.Cl.Cl`: the pA2 was 7.96 in test [1], 5.81 in test [2] and 6.08 in test [6].
